Our source for the EC50 values is ChEMBL document CHEMBL1154198, “Chemical genetics of Plasmodium falciparum” (Nature, 2010).

Data set [1] deals with Plasmodium falciparum. Briefly: ST_JUDE: Cytotoxicity against Plasmodium falciparum W2. Type of data set: functional, organism-based.
Data set [2] can be described thus: ST_JUDE: Cytotoxicity using luciferase to measure ATP as an indicator of the viability of human epithelial hepatocellular carcinoma cells (HepG2). The data set is classed as toxicity, cell-based.
Data set [3] in a line: ST_JUDE: Cytotoxicity using luciferase to measure ATP as an indicator of the viability of human Burkitt''s lymphoma lymphoblast cells (Raji). The data set is classed as toxicity, cell-based.
Data set [4] in a line: ST_JUDE: Cytotoxicity using luciferase to measure ATP as an indicator of the viability of human epithelial embryonic kidney cells (HEK293). The data set is classed as toxicity, cell-based.
Data set [5] has as its system Plasmodium falciparum. Briefly: ST_JUDE: Cytotoxicity against Plasmodium falciparum D10 transfected with yeast DHOD. Type of data set: functional, organism-based.
The test system of data set [6] is Plasmodium falciparum. Briefly: ST_JUDE: Cytotoxicity against Plasmodium falciparum 3D7. The data set is classed as functional, organism-based. The method, boiled down: (§1)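 Asexual P. falciparum grown in human erythrocytes, exposed to compounds for 72 h, and growth read as the DNA quantity in treated versus control cultures. Dose-response run at 12 concentrations from 10 μM to 5 nM.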

Data set [7] has as its system Trypanosoma brucei. The data set can be described thus: ST_JUDE: Cytotoxicity using luciferase to measure ATP as an indicator of the viability of Trypanosoma brucei. Type of data set: functional, organism-based.
In data set [8] the test system is Plasmodium falciparum. Briefly: ST_JUDE: Cytotoxicity against Plasmodium falciparum Dd2. Type of data set: functional, organism-based.
The nature of data set [9]: ST_JUDE: Cytotoxicity using luciferase to measure ATP as an indicator of the viability of human foreskin fibroblast cells (BJ). The data set is classed as toxicity, cell-based.
The test system of data set [10] is Plasmodium falciparum. Briefly: ST_JUDE: Plasmodium falciparum K1 EC50 (uM) as measured by SYBR green dye. Type of data set: functional, organism-based.
The test system of data set [11] is Plasmodium falciparum. The data set can be described thus: ST_JUDE: Cytotoxicity against Plasmodium falciparum K1. Type of data set: functional, organism-based. The procedure, abridged:
as §1

Data set [12] relates to Toxoplasma gondii. The data set can be described thus: ST_JUDE: Growth inhibition of to Toxoplasma gondii, in human U-2OS cells, as measured by luciferase. Type of data set: functional, organism-based. Conditions: RH, U2OS. The procedure, abridged:
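T. gondii parasites engineered to express luciferase; drug sensitivity read by luminescence.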

Data set [13] concerns Plasmodium falciparum. The data set can be described thus: ST_JUDE: Cytotoxicity against Plasmodium falciparum V1/S. Type of data set: functional, organism-based.
The subject of data set [14] is Plasmodium falciparum. Briefly: ST_JUDE: Cytotoxicity against Plasmodium falciparum SB-A6. Type of data set: functional, organism-based.
In data set [15] the test system is Leishmania major. Briefly: ST_JUDE: Cytotoxicity using Alamar Blue to measure viability of Leishmania major. The data set is classed as functional, organism-based. The method, boiled down:
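L. major promastigotes; drug susceptibility read with Alamar Blue.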
Background: The colour change of resazurin is a common sign of viable cells or microbes.

Data set [16] relates to Plasmodium falciparum. Briefly: ST_JUDE: Plasmodium falciparum 3D7 EC50 (uM) as measured by SYBR green dye. The data set is classed as functional, organism-based.

One may read the EC50 as the concentration at which the effect is half-maximal. Regarding `CCN(CC)CCn1c(=N)n(CC(O)c2ccc(Cl)c(Cl)c2)c2ccccc21` (stereo not drawn), the EC50 in data set [1] is 722 nM; in data set [2] it was 7180 nM; in [3] it was over 43100 nM; in data set [4] it was 30700 nM; in data set [5], 842 nM; in data set [6] it was 804 nM. For the same compound, the EC50 was 4960 nM in [7]; 480 nM in [8]; over 43100 nM in [9]; 761 nM in data set [10]; 1030 nM in [11]; 9010 nM in [12]. Further, the EC50 was 1110 nM in data set [13], 1070 nM in [14], over 18400 nM in data set [15] and 907 nM in data set [16].
In the case of `O=C(Nc1cccc(Cl)c1N1CCOCC1)C(Cl)(Cl)Cl`, the EC50 in [1] is over 7760 nM; in [2] it was over 30200 nM; in data set [3], over 30200 nM; in data set [4], over 30200 nM; in data set [5] it was 3380 nM; in data set [6] it was 1540 nM. For the same compound, the EC50 in data set [7] was over 29000 nM; in data set [8] it was 2470 nM; in [9] it was over 30200 nM; in data set [10], 2980 nM; in data set [11], 1400 nM; in data set [12], over 16600 nM. The EC50 is 1080 nM in data set [13], 2790 nM in data set [14], over 12900 nM in data set [15] and 8600 nM in data set [16].
On to `CC[n+]1ccccc1C=Cc1ccc(N(C)C)cc1`, for which the EC50 is over 11600 nM in data set [1]; over 45300 nM in [2]; 3860 nM in data set [3]; over 45300 nM in data set [4]; 1470 nM in data set [5]; 1080 nM in [6]. The EC50 was 14300 nM in [7]; 1820 nM in [8]; over 45300 nM in data set [9]; 704 nM in data set [10]; 1140 nM in data set [11]; over 24800 nM in data set [12]. For the same compound, the EC50 is 1980 nM in [13], 1920 nM in data set [14], over 19400 nM in [15] and over 15000 nM in data set [16].
For `CCc1ccccc1NC(=O)C1c2ccccc2C(=O)N(CC(C)C)C1c1cccs1` (stereo not drawn), the EC50 in data set [1] was 679 nM; in data set [2], over 43000 nM; in data set [3] it was over 43000 nM; in data set [4] it was over 43000 nM; in data set [5], 1080 nM; in data set [6], 938 nM. Moreover, the EC50 in data set [7] was 12900 nM; in data set [8] it was 1210 nM; in [9] it was over 43000 nM; in data set [10], 526 nM; in data set [11], 1080 nM; in data set [12] it was over 23600 nM. The EC50 in [13] is 1150 nM; in data set [14], 1010 nM; in data set [15], over 18400 nM; in data set [16] it was 511 nM.
For `Cc1ccc(C2CC(C(F)(F)F)n3nc(C(=O)N4CCN(C(c5ccccc5)c5ccccc5)CC4)cc3N2)cc1` (stereo not drawn), the EC50 was over 11000 nM in data set [1]; over 42700 nM in data set [2]; over 42700 nM in [3]; over 42700 nM in [4]; over 11000 nM in data set [5]; 1120 nM in [6]. Further, the EC50 in data set [7] is 5410 nM; in data set [8], 1370 nM; in [9] it was over 42700 nM; in data set [10] it was 10400 nM; in data set [11] it was over 11000 nM; in data set [12], over 23400 nM. For the same compound, the EC50 in data set [13] was over 11000 nM; in [14], 448 nM; in data set [15] it was over 18300 nM; in data set [16], 668 nM.
Consider `CCN(CC)CCN1C(=O)c2ccccc2NC1c1ccc(Cl)cc1` (stereo not drawn), for which the EC50 in data set [1] was 1950 nM; in [2], over 42900 nM; in data set [3], over 42900 nM; in [4], over 42900 nM; in [5] it was 1870 nM; in data set [6] it was 2180 nM. The EC50 in data set [7] was over 41100 nM; in data set [8] it was 1120 nM; in data set [9], over 42900 nM; in data set [10], 526 nM; in data set [11], 1670 nM; in data set [12] it was over 23500 nM. Also, the EC50 in [13] was 1140 nM; in [14], 2000 nM; in data set [15], over 18400 nM; in data set [16] it was 578 nM.
Take `CC(C)c1ccc(CNCC(O)c2ccccc2)cc1` (stereo not drawn): the EC50 in data set [1] was 1680 nM; in data set [2] it was over 52900 nM; in data set [3], 23200 nM; in data set [4], 34500 nM; in data set [5], 4100 nM; in data set [6], 2400 nM. Besides, the EC50 in [7] was 14400 nM; in data set [8], 2250 nM; in data set [9], over 52900 nM; in [10] it was 439 nM; in data set [11], 992 nM; in data set [12], over 29000 nM. Further, the EC50 in data set [13] was 1150 nM; in [14], 4300 nM; in [15] it was over 22600 nM; in [16], 1350 nM.
With `C[N+](C)(C)c1nc(N2CCOCC2)nc(N(c2ccccc2)c2ccccc2)n1`, the EC50 in data set [1] was 5820 nM; in data set [2] it was over 42800 nM; in data set [3] it was 10600 nM; in data set [4], over 42800 nM; in data set [5], 880 nM; in data set [6], 396 nM. Moreover, the EC50 is 5590 nM in [7]; 1300 nM in data set [8]; over 42800 nM in data set [9]; 1830 nM in data set [10]; 1510 nM in data set [11]; over 23500 nM in data set [12]. The EC50 was 1840 nM in [13], 626 nM in [14], over 18300 nM in data set [15] and 529 nM in [16].
Turning to `Oc1ccc(Br)cc1CN1CCN(Cc2cccc(F)c2)CC1`, the EC50 in data set [1] was 1740 nM; in data set [2], over 31800 nM; in [3] it was over 31800 nM; in [4], over 31800 nM; in data set [5] it was 1500 nM; in [6], 1560 nM. Moreover, the EC50 in data set [7] is 25800 nM; in [8], 1500 nM; in data set [9], over 31800 nM; in data set [10], 1300 nM; in data set [11], 656 nM; in data set [12] it was over 17400 nM. Moreover, the EC50 was 723 nM in data set [13], 1740 nM in [14], over 13600 nM in data set [15] and 3510 nM in data set [16].
For the compound `CC(O)(c1ccc(Cl)cc1)C(CN1CCCCC1)c1ccccc1` (stereo not drawn), the EC50 in data set [1] is 7800 nM; in [2] it was over 50600 nM; in data set [3], over 50600 nM; in data set [4] it was over 50600 nM; in data set [5], 5330 nM; in data set [6] it was 2200 nM. The EC50 in data set [7] was 24000 nM; in data set [8], 1260 nM; in [9] it was over 50600 nM; in [10], 267 nM; in data set [11], 652 nM; in [12] it was over 27700 nM. Further, the EC50 in data set [13] is 1310 nM; in [14] it was 4240 nM; in [15] it was over 21600 nM; in data set [16] it was 916 nM.
Consider `CCCO/C(O)=C1\C(C)=NC2=C(C(=O)CC(c3ccc(OC)c(OC)c3)C2)C1c1ccccc1Cl` (stereo not drawn), for which the EC50 in data set [1] was 17 nM; in data set [2], over 39100 nM; in data set [3], over 39100 nM; in data set [4] it was over 39100 nM; in data set [5], 36.9 nM; in data set [6], 75.2 nM. Also, the EC50 in data set [7] is 9300 nM; in [8], 50 nM; in [9] it was over 39100 nM; in data set [10] it was 16.7 nM; in data set [11], 37.1 nM; in data set [12], over 21400 nM. Also, the EC50 is 66 nM in data set [13], 26.2 nM in [14], over 16700 nM in [15] and 24.7 nM in data set [16].
Take `CCOc1ccc(N(C(C)=O)C2=C(N3CCOCC3)C(=O)c3ccccc3C2=O)cc1`: the EC50 in data set [1] worked out at 1880 nM; in data set [2], 6000 nM; in [3], 4570 nM; in data set [4] it was 13100 nM; in data set [5] it was 26.6 nM; in data set [6], 69 nM. The EC50 in data set [7] stood at 2960 nM; in data set [8] it was 487 nM; in data set [9], 9600 nM; in data set [10], 221 nM; in data set [11], 100 nM; in [12], 5190 nM. Also, the EC50 is 51.5 nM in [13], 58.4 nM in [14], over 15900 nM in [15] and 54.7 nM in data set [16].
Take `COC(=O)c1ccc(NC(=O)C2c3ccccc3C(=O)N(CC(C)C)C2c2cccs2)cc1` (stereo not drawn): the EC50 in data set [1] is over 9940 nM; in [2], over 38700 nM; in data set [3], over 38700 nM; in data set [4], over 38700 nM; in data set [5] it was 1360 nM; in data set [6], 1160 nM. The EC50 is 2330 nM in [7]; 1250 nM in data set [8]; over 38700 nM in data set [9]; 1220 nM in [10]; 1520 nM in data set [11]; over 21200 nM in data set [12]. Moreover, the EC50 in data set [13] is 1730 nM; in data set [14], 2260 nM; in data set [15] it was over 16600 nM; in data set [16] it was 998 nM.
